Measurements taken from ChEMBL document CHEMBL4339200, “Structure-based Discovery of Phenyl (3-Phenylpyrrolidin-3-yl)sulfones as Selective, Orally Active RORγt Inverse Agonists” (ACS Med Chem Lett, 2019).
The source made the active and inactive calls. No cut-off for these calls is given here.

Assays:
[1] = target: T1, Nuclear receptor ROR-beta (Homo sapiens) (UniProt Q92753); assay: Agonist activity at GAL4-fused RORbeta LBD (200 to 559 residues) (unknown origin) expressed in human Jurkat cells measured after 18 hrs by native IL17 promoter driven steady-glo luciferase assay; assay type: cell-based
T1 sequence (whole entry): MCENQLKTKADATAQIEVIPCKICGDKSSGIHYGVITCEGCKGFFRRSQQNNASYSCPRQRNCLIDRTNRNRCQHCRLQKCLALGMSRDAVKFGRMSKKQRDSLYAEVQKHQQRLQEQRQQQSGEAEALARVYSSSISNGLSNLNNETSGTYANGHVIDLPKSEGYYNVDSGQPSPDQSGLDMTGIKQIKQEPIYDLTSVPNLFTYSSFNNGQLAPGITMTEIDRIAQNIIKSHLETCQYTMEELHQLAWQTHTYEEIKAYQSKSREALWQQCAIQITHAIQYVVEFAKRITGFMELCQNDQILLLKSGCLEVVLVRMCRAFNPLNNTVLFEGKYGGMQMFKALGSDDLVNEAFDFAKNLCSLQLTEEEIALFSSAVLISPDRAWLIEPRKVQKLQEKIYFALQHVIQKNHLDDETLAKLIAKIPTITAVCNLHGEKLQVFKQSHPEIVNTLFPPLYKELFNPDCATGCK

[2] = Cmax in Balb/c mouse at 10 mg/kg, po; assay type: ADME, organism-based; set-up: dose 10 mg/kg, route oral; conditions: in vivo
Method in brief: (§1)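 Balb/c mice given a single intravenous dose of 2 mg/kg or an oral dose of 10 mg/kg. Plasma exposure was followed to derive Cmax, Tmax, AUC, t1/2, clearance, Vss and oral bioavailability (F).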

[3] = Oral bioavailability in Balb/c mouse at 10 mg/kg; assay type: ADME, organism-based; conditions: in vivo; method in brief: as §1
Cytochrome P450 2C19 = Cytochrome P450 2C19 (Homo sapiens, UniProt P33261); assay: Inhibition of CYP2C19 (unknown origin); assay type: ADME
Sequence of Cytochrome P450 2C19 (P33261 whole entry): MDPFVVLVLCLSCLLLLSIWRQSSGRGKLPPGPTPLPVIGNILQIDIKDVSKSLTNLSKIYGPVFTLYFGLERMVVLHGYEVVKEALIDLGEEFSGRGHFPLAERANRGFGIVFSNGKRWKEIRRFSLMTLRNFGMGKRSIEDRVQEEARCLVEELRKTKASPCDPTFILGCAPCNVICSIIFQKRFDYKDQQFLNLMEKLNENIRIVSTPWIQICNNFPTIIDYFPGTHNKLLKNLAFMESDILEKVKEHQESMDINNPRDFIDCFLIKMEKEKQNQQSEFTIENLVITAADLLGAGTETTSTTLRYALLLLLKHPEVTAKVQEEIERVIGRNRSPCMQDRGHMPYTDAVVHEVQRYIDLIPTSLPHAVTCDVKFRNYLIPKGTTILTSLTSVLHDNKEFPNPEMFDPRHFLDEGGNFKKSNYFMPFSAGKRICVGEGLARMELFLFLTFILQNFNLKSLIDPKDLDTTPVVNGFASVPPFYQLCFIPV

[4] = Half life in Balb/c mouse at 2 mg/kg, iv; assay type: ADME, organism-based; conditions: in vivo; method in brief: as §1
Mus musculus [5] = assay: Protection against IL23-induced acanthosis C57BL/6 mouse model of psoriasis assessed as reduction in ear swelling at 10 to 50 mg/kg, po bid for 10 days treated 2 hrs prior to IL23 challenge every other day for 10 days measured on day 11; assay type: functional, organism-based
[6] = Protein binding in human plasma assessed as unbound fraction; assay type: ADME, cell-free
Cytochrome P450 1A2 = target: T2, Cytochrome P450 1A2 (Homo sapiens, UniProt P05177); assay: Inhibition of CYP1A2 (unknown origin); assay type: ADME
T2 sequence (P05177 whole entry): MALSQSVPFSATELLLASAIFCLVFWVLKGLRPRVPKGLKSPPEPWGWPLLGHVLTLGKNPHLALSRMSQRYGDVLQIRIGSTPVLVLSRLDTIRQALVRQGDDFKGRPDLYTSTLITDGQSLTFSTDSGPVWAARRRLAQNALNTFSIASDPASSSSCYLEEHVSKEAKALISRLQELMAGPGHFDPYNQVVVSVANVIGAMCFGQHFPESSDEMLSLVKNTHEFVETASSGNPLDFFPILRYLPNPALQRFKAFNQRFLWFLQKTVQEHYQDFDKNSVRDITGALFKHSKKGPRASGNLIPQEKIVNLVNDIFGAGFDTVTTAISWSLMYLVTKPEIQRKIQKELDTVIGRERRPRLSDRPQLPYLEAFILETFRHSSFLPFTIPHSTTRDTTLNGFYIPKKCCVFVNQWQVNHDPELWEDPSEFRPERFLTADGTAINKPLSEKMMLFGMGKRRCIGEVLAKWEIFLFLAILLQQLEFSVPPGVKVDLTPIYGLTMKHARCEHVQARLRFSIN

Cytochrome P450 3A4 = Cytochrome P450 3A4 (Homo sapiens, UniProt P08684); assay: Inhibition of CYP3A4 (unknown origin); assay type: ADME
Sequence of Cytochrome P450 3A4 (P08684 whole entry, the tested form may be a part): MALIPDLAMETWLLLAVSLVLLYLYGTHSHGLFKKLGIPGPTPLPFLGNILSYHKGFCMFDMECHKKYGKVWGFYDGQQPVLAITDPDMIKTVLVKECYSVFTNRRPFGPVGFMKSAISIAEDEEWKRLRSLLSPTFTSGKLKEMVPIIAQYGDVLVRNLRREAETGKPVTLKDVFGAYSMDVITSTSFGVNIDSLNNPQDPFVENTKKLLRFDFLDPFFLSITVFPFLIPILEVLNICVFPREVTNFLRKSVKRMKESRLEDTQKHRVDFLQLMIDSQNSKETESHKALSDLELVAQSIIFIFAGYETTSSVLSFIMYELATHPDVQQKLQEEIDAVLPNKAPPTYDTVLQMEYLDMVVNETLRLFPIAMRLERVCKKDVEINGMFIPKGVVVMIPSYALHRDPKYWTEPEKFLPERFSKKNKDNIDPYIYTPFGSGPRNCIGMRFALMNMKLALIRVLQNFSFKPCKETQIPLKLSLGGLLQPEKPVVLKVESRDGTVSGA

[7] = target: T3, Nuclear receptor ROR-alpha (Homo sapiens) (UniProt P35398); assay: Agonist activity at GAL4-fused RORalpha LBD (272 to 556 residues) (unknown origin) expressed in human Jurkat cells measured after 18 hrs by native IL17 promoter driven steady-glo luciferase assay; assay type: cell-based
T3 sequence (whole entry): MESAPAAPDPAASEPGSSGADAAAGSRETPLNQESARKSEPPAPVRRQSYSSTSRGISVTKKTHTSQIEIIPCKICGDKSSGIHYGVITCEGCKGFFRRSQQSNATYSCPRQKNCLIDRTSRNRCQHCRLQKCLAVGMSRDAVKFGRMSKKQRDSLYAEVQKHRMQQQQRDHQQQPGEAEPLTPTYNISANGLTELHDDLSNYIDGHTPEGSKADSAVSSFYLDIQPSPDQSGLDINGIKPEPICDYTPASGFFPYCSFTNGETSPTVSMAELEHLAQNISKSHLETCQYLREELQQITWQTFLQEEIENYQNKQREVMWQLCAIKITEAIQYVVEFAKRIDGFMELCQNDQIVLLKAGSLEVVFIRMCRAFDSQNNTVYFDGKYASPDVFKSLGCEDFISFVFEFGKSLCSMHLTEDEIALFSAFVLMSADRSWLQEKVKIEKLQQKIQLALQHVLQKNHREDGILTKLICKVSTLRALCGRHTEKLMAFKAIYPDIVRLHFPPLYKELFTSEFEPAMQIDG

Mus musculus [8] = assay: Inhibition of IL2/IL23-induced GM-CSF production in po bid dosed C57BL/6 mouse treated 30 mins prior to 24 hrs IL2 challenge followed by IL2/IL23 addition at 0,7 and 23 hrs measured after 7 hrs post last IL2/IL23 challenge; assay type: functional, organism-based
Method in brief: (§2)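 Naive mice were challenged three times with IL-2 plus IL-23 (first at 0 and 7 h) and dosed orally bid at 5, 15 or 50 mg/kg. Serum cytokines were measured 7 h after the final IL-2/IL-23 administration. An anti-IL-23 antibody served as positive control.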

Mus musculus [9] = assay: Inhibition of IL2/IL23-induced IL17F production in C57BL/6 mouse at 15 mg/kg, po bid treated 30 mins prior to 24 hrs IL2 challenge followed by IL2/IL23 addition at 0,7 and 23 hrs measured after 7 hrs post last IL2/IL23 challenge relative to control; assay type: functional; conditions: C57BL/6, po; method in brief: as §2
[10] = Stability in mouse liver microsomes assessed as parent compound remaining after 10 mins; assay type: ADME, Microsome; conditions: read-out: Stability
Method in brief: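 Rough stability screen: compound incubated with mouse liver microsomes for 10 min, reported as percentage of parent remaining.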

[11] = Half life in mouse liver microsomes; assay type: ADME, Microsome
Mus musculus [12] = assay: Inhibition of IL2/IL23-induced IL17F production in po bid dosed C57BL/6 mouse treated 30 mins prior to 24 hrs IL2 challenge followed by IL2/IL23 addition at 0,7 and 23 hrs measured after 7 hrs post last IL2/IL23 challenge; assay type: functional, organism-based; method in brief: as §2
[13] = Inhibition of CYP1B2 (unknown origin); assay type: ADME, Homo sapiens

Activity [1]: inactive | Cmax [2]: 6.6 µM | bioavailability [3]: 99% | IC50 (Cytochrome P450 2C19): > 20 µM | half-life [4]: 7.2 h | fraction unbound [6]: 0.037 | IC50 (Cytochrome P450 1A2): > 20 µM | IC50 (Cytochrome P450 3A4): > 20 µM | Activity [7]: inactive | remaining at 10 min [10]: 86% | half-life [11]: > 2 h | IC50 [13]: > 20 µM
Compound: O=C(O)[C@H]1CC[C@H](C(=O)N2CC[C@](c3ccc(C(F)(C(F)(F)F)C(F)(F)F)cc3)(S(=O)(=O)c3ccc(F)cc3)C2)CC1
Activity (Mus musculus [5]): Active | inhibition (Mus musculus [8]): Dose-dependent effect | inhibition in vivo at 15 mg/kg (Mus musculus [9]): 77% | inhibition (Mus musculus [12]): Dose-dependent effect
